We go through 15 compounds from ChEMBL document CHEMBL1124798, “Design of peptidomimetic delta opioid receptor antagonists using the message-address concept” (J Med Chem, 1990).

A value given as a limit tells only on which side of the number the result lay.

Experiment [1] concerns the target Delta-type opioid receptor (Mus musculus) (UniProt P32300). Nature of the experiment: Opioid receptor delta 1 antagonistic activity was measured by the displacement of DADLE in the mouse vas deferens at a concentration of 100 nM. The class given is functional. In short, it runs like this: (§1)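 Mouse vas deferens. Antagonist (nM, as stated on line) incubated with the preparation 15 min before testing. δ agonist [D-Ala2,D-Leu5]enkephalin.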

The target in experiment [2] is Kappa-type opioid receptor (Cavia porcellus) (UniProt P41144). Nature of the experiment: Opioid receptor kappa 1 antagonistic activity was measured by the displacement of ethylketazocine in the guinea pig ileum at a concentration of 100 nM. Type of experiment: functional, tissue-based. In short, it runs like this: (§2)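 Guinea pig ileum. Antagonist (nM, as stated on line) incubated 15 min before testing. Agonists: morphine (μ) and ethylketazocine (κ).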

Experiment [3] addresses Delta-type opioid receptor (Mus musculus) (UniProt P32300). As to the kind of experiment: Antagonist potency was determined as the ratio of [antagonist] to (IC50 ratio-1) for opioid receptor delta 1. Type of experiment: functional. In short, it runs like this:
(§3)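 Ke (nM) = [antagonist]/(IC50 ratio − 1). IC50 ratio is agonist IC50 with antagonist over the control IC50 in the same preparation. Antagonist preincubated 15 min. Agonists: DADLE in mouse vas deferens (δ); morphine (μ) and ethylketazocine (κ) in guinea pig ileum. n ≥ 3.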

Experiment [4] has as its target Mu-type opioid receptor (Cavia porcellus) (UniProt P97266). As to the kind of experiment: Antagonist potency was determined as the ratio of [antagonist] to (IC50 ratio-1) for Opioid receptor mu 1. Type of experiment: functional. Put shortly: as §3
The target in experiment [5] is Kappa-type opioid receptor (Cavia porcellus) (UniProt P41144). Nature of the experiment: Opioid receptor kappa antagonistic activity was measured by the displacement of ethylketazocine in the guinea pig ileum at a concentration of 100 nM. The class given is functional, tissue-based. In short, it runs like this: as §2
The target in experiment [6] is Mu-type opioid receptor (Cavia porcellus) (UniProt P97266). Nature of the experiment: Opioid receptor mu 1 antagonistic activity was measured by the displacement of morphine in the guinea pig ileum at a concentration of 100 nM. Type of experiment: functional, tissue-based. In short, it runs like this: as §2
In experiment [7] the target is Delta-type opioid receptor (Mus musculus) (UniProt P32300). Nature of the experiment: Opioid receptor delta antagonistic activity was measured by the displacement of DADLE in the mouse vas deferens at a concentration of 100 nM. The class given is functional. In short, it runs like this:
as §1

Experiment [8] concerns the target Opioid receptors; mu & delta (Homo sapiens) (UniProt P41143+P35372). Nature of the experiment: Selectivity ratio was determined from Ke value of Opioid receptor mu 1 and Opioid receptor delta 1. Type of experiment: protein assay. The note with it: Cavia porcellus. In short, it runs like this:
(§4)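 Ratios of Ke values, μ/δ or κ/δ. Each Ke = [antagonist]/(IC50 ratio − 1). δ from DADLE in mouse vas deferens; μ (morphine) and κ (ethylketazocine) in guinea pig ileum. 15 min antagonist preincubation, n ≥ 3.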

Experiment [9] addresses Mu-type opioid receptor (Cavia porcellus) (UniProt P97266). Nature of the experiment: Opioid receptor mu antagonistic activity was measured by the displacement of morphine in the guinea pig ileum at a concentration of 100 nM. The class given is functional, tissue-based. In short, it runs like this:
as §2

For experiment [10], the target named is Kappa-type opioid receptor (Cavia porcellus) (UniProt P41144). Nature of the experiment: Antagonist potency was determined as the ratio of [antagonist] to (IC50 ratio-1) for Opioid receptor kappa 1. The class given is functional. In short, it runs like this:
as §3

For experiment [11], the target named is Opioid receptors; delta & kappa (Homo sapiens) (UniProt P41145+P41143). As to the kind of experiment: Selectivity ratio was determined from Ke value of Opioid receptor kappa 1 and Opioid receptor delta 1. Type of experiment: protein assay. The note with it: Cavia porcellus. In short, it runs like this: as §4
For experiment [12], the target named is T1, Mu-type opioid receptor (Cavia porcellus, UniProt P97266). Nature of the experiment: Binding affinity was measured by the displacement of [3H]- DAMGO in guinea pig brain membrane of Opioid receptor mu 1. The class given is cell membranes. Put shortly: (§5)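 Radioligand displacement from guinea pig brain membranes, modified Werling method. μ sites: [3H]DAMGO. δ sites: [3H]DADLE with 1 μM DAMGO. κ sites: [3H]ethylketazocine with 1 μM DAMGO.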

For experiment [13], the target named is T2, Kappa-type opioid receptor (Cavia porcellus, UniProt P41144). Nature of the experiment: Binding affinity was measured by the displacement of [3H]- EK in guinea pig brain membrane of Opioid receptor kappa 1. Type of experiment: cell membranes. Put shortly: as §5
In general terms: In a radioligand displacement assay an active substance lowers the binding of a labelled ligand.

In experiment [14] the target is T2, Kappa-type opioid receptor. As to the kind of experiment: Binding affinity was measured by the displacement of [3H]- EK in guinea pig brain membrane of opioid receptor kappa. The class given is cell membranes. In short, it runs like this: as §5
The target of experiment [15] is T1, Mu-type opioid receptor. Nature of the experiment: Binding affinity was measured by the displacement of [3H]- DAMGO in guinea pig brain membrane of opioid receptor mu. The class given is cell membranes. Put shortly: as §5

Chain of Opioid receptors; mu & delta (Homo sapiens) (P35372 whole entry, looked up): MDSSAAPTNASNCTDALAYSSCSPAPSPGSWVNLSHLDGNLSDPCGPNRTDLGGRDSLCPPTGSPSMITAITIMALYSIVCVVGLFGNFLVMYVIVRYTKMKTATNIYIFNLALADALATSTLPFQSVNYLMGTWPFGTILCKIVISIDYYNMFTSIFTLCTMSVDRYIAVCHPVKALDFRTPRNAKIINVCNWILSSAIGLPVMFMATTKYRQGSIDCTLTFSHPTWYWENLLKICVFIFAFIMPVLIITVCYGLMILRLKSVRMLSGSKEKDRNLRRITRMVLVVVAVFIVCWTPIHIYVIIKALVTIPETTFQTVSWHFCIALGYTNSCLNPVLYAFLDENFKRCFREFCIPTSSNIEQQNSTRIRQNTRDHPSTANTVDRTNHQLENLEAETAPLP
Chain of Opioid receptors; mu & delta (Homo sapiens) (P41143 whole entry, looked up): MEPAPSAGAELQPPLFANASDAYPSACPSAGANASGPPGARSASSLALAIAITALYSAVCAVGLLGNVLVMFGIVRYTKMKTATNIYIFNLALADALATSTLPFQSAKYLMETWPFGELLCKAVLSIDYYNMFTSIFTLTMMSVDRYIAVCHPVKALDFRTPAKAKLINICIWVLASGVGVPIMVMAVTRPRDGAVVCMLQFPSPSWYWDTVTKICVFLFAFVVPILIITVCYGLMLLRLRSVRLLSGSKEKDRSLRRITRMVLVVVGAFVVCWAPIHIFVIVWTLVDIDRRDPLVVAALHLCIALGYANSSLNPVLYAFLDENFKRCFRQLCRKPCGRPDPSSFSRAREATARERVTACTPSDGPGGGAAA
T2 sequence (P41144 whole entry): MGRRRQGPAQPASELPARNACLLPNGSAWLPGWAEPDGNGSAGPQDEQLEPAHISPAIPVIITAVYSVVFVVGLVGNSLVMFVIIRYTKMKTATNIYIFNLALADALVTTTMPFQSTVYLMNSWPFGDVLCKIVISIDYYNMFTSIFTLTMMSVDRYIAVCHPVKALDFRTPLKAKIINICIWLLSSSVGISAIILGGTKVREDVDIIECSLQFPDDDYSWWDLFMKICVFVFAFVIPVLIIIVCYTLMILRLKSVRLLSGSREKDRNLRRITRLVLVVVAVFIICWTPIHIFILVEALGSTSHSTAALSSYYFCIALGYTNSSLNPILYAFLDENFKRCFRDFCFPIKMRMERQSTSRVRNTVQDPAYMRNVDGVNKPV
Chain of Kappa-type opioid receptor (Cavia porcellus) (P41144 whole entry): as above
Chain of Opioid receptors; delta & kappa (Homo sapiens) (P41143 whole entry, looked up): as the sequence (P41143 whole entry, looked up) above
Chain of Opioid receptors; delta & kappa (Homo sapiens) (P41145 whole entry, looked up): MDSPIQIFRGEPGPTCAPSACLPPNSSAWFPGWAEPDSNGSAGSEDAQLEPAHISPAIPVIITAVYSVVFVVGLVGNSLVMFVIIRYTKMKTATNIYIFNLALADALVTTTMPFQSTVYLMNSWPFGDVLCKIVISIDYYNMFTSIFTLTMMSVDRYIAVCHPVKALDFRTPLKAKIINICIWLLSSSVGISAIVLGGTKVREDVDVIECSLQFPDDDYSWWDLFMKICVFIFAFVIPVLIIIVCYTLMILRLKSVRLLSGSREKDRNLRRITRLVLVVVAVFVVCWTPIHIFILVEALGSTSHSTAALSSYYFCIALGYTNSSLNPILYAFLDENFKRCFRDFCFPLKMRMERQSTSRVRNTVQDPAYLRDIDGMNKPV
Chain of Delta-type opioid receptor (Mus musculus) (P32300 whole entry): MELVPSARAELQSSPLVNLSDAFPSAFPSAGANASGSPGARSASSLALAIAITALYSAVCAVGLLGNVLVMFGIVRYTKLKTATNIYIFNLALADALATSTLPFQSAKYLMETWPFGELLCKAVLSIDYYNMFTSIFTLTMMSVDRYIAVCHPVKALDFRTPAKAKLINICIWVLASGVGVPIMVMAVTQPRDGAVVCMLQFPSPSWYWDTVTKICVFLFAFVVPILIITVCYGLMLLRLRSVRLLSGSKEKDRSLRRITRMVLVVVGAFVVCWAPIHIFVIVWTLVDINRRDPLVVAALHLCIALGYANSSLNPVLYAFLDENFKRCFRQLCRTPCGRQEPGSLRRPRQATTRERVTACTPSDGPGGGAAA
T1 sequence (P97266 whole entry): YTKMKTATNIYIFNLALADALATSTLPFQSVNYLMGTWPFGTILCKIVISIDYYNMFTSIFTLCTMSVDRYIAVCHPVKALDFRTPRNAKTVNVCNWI
Chain of Mu-type opioid receptor (Cavia porcellus) (P97266 whole entry): as above

As to `CCOc1cccc2c3c([nH]c12)[C@@H]1Oc2c(O)ccc4c2[C@@]12CCN(CC1CC1)[C@H](C4)[C@]2(O)C3`, the IC50 ratio in [1] worked out at 178; in experiment [2], 0.67; in [5], 0.67; in [6], 8.3; in [7], 178; in experiment [9], 8.3. Further, the Ke in experiment [3] worked out at 0.57 nM; in [4] it was 13 nM. In addition, the Selectivity ratio in [8] was found to be 24.
Take `CC(=O)O[C@@]12Cc3c([nH]c4ccccc34)[C@@H]3Oc4c(O)ccc5c4[C@@]31CCN(CC1CC1)[C@@H]2C5`: the IC50 ratio was found to be 43 in [1]; 1.8 in experiment [2]; 1.8 in experiment [5]; 1.4 in [6]; 43 in [7]; 1.4 in experiment [9]. The Ke in experiment [3] was 2.4 nM; in experiment [4], > 263 nM; in experiment [10], > 127 nM. The values for the Selectivity ratio in experiment [11] and in experiment [8] were > 54 and > 111, respectively.
Broadly, the Ki is the dissociation constant of the complex between target and ligand, obtained from inhibition or displacement. For the compound `Oc1ccc2c3c1O[C@H]1c4c(c5ccccc5n4-c4ccccc4)C[C@@]4(O)[C@@H](C2)N(CC2CC2)CC[C@]314`, the IC50 ratio in [1] is 33; in experiment [2], 6.7; in experiment [5], 6.7; in experiment [6] it was 1.7; in [7] it was 33; in experiment [9] it was 1.7. Moreover, the Ki at Mu-type opioid receptor [12] is 28 nM; in experiment [13] it was 746 nM; in [14], 746 nM; on Mu-type opioid receptor [15] it was 28 nM. Also, the Ke was 3.1 nM in experiment [3], > 149 nM in [4] and > 152 nM in experiment [10]. Besides, the Selectivity ratio in [11] was > 49; in experiment [8], > 48.
`Oc1ccc2c3c1O[C@H]1c4[nH]c5cc6ccccc6cc5c4C[C@@]4(O)[C@@H](C2)N(CC2CC2)CC[C@]314`: the IC50 ratio stood at 4.7 in [1]; 0.91 in [2]; 0.91 in experiment [5]; 0.85 in experiment [6]; 4.7 in experiment [7]; 0.85 in experiment [9]. Besides, the Ke in experiment [3] was 27 nM; in [4], > 118 nM; in experiment [10] it was > 100 nM. Further, the Selectivity ratio in experiment [11] and in [8] was > 4 each time.
With `COc1ccc2c3c1O[C@H]1c4[nH]c5ccccc5c4C[C@@]4(O)[C@@H](C2)N(CC2CC2)CC[C@]314`, the IC50 ratio in experiment [1] turned out to be 1.5; in [2], 0.6; in experiment [5], 0.6; in experiment [6], 1.3; in [7] it was 1.5; in [9], 1.3. Besides, the Ki on Mu-type opioid receptor [12] is 550 nM; in experiment [13], > 1000 nM; in experiment [14] it was > 1000 nM; on Mu-type opioid receptor [15], 550 nM. Moreover, the Ke in experiment [3] was > 200 nM; in experiment [4], > 333 nM; in experiment [10] it was > 167 nM.
Take `Oc1ccc2[nH]c3c(c2c1)C[C@@]1(O)[C@H]2Cc4ccc(O)c5c4[C@@]1(CCN2CC1CC1)[C@H]3O5`: the IC50 ratio in [1] came to 4.7; in experiment [2] it was 3.1; in [5] it was 3.1; in [6], 6.4; in experiment [7] it was 4.7; in experiment [9] it was 6.4. Moreover, the Ke in experiment [3] turned out to be 27 nM; in experiment [4], 19 nM; in experiment [10], 48 nM. The values for the Selectivity ratio in [11] and in experiment [8] were 1.8 and 0.7, respectively.
For `Cc1cccc2c3c([nH]c12)[C@@H]1Oc2c(O)ccc4c2[C@@]12CCN(CC1CC1)[C@H](C4)[C@]2(O)C3`, the IC50 ratio was 67 in [1]; 1.3 in experiment [2]; 1.3 in experiment [5]; 7.1 in [6]; 67 in experiment [7]; 7.1 in experiment [9]. Further, the Ke in experiment [10] is > 333 nM. In addition, in experiment [11], the Selectivity ratio is > 221.
With `Oc1ccc2c3c1O[C@H]1c4[nH]c5cc(F)ccc5c4C[C@@]4(O)[C@@H](C2)N(CC2CC2)CC[C@]314`, the IC50 ratio in experiment [1] turned out to be 24; in [2], 1.6; in experiment [5], 1.6; in experiment [6] it was 1.8; in experiment [7], 24; in [9] it was 1.8. In addition, the Ke in experiment [3] is 4.4 nM; in [4], > 125 nM; in experiment [10], > 167 nM. Further, the Selectivity ratio in [11] is > 38; in experiment [8], > 28.
On to `Oc1ccc2c3c1O[C@H]1c4[nH]c5ccccc5c4C[C@@]4(O)[C@@H](C2)N(CC2CC2)CC[C@]314` [NALTRINDOLE], for which the Ki is 3.8 nM on Mu-type opioid receptor [12], 332 nM in [13] and 332 nM in [14].
For `CC(C)(S)[C@@H](NC(=O)[C@H](Cc1ccc(O)cc1)NC(=O)CNC(=O)[C@H](NC(=O)[C@@H](N)Cc1ccccc1)C(C)(C)S)C(=O)O`, the results for the Selectivity ratio in [11] and in experiment [8] were 202 and 52, respectively.
In the case of `Oc1ccc2c3c1O[C@H]1c4[nH]c5c(O)cccc5c4C[C@@]4(O)[C@@H](C2)N(CC2CC2)CC[C@]314`, the IC50 ratio in experiment [1] came to 239; in experiment [2], 1.4; in [5], 1.4; in experiment [6], 1.9; in experiment [7] it was 239; in experiment [9], 1.9. The figures for the Ke in [3], in [4] and in experiment [10] were 0.42 nM, > 111 nM and > 250 nM, respectively. For the same compound, the Selectivity ratio is > 595 in experiment [11] and > 264 in experiment [8].
As to `CN1CC[C@]23c4c5ccc(O)c4O[C@H]2c2[nH]c4ccccc4c2C[C@@]3(O)[C@H]1C5` [OXYMORPHINDOLE], the IC50 ratio in [1] came out at 1.6; in experiment [2], 0.6; in experiment [5] it was 0.6; in experiment [6] it was 0.9; in [7] it was 1.6; in experiment [9] it was 0.9. The inhibition constant Ki on Mu-type opioid receptor [12] amounted to 468 nM; in [13], 4470 nM; in experiment [14], 4470 nM; on Mu-type opioid receptor [15], 468 nM. Moreover, the Ke in experiment [3] was 5 nM; in experiment [4], > 111 nM; in [10] it was > 167 nM.
As to `Oc1ccc2c3c1O[C@H]1c4[nH]c5c(ccc6ccccc65)c4C[C@@]4(O)[C@@H](C2)N(CC2CC2)CC[C@]314`, the IC50 ratio in experiment [1] amounted to 12.1; in [2], 0.9; in experiment [5], 0.9; in [6], 1.2; in experiment [7], 12.1; in experiment [9] it was 1.2. Besides, the Ke in [3] was 9 nM; in experiment [4], > 500 nM; in [10], > 111 nM. Also, the values for the Selectivity ratio in experiment [11] and in [8] were > 12 and > 55, respectively.
Regarding `CN1CC[C@]23c4c5ccc(O)c4O[C@H]2c2c(c4ccccc4n2C)C[C@@]3(O)[C@H]1C5`, the IC50 ratio in experiment [1] is 1.2; in experiment [2], 0.5; in experiment [5], 0.5; in experiment [6], 0.74; in [7] it was 1.2; in experiment [9], 0.74. The Ke is > 416 nM in experiment [3], > 135 nM in experiment [4] and > 200 nM in experiment [10].
Turning to `Cc1ccc2c3c([nH]c2c1)[C@@H]1Oc2c(O)ccc4c2[C@@]12CCN(CC1CC1)[C@H](C4)[C@]2(O)C3`, the IC50 ratio is 30 in experiment [1]; 1.7 in experiment [2]; 1.7 in experiment [5]; 2.8 in experiment [6]; 30 in experiment [7]; 2.8 in experiment [9]. Besides, the values for the Ke in experiment [3], in [4] and in [10] were 3.5 nM, 55 nM and > 143 nM, respectively. Moreover, the Selectivity ratio in experiment [11] is > 41; in experiment [8], 16.
